In assay [1] the test system is A549. Nature of the assay: Antiproliferative activity against wild type human A549 cells assessed as reduction in cell viability incubated for 48 hrs by MTT assay. Format: functional, cell-based. The conditions noted are these: A549, 48 h. In short, it runs like this:
(§1)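 Cells seeded at 5000 per well in 10% FBS and left overnight, then exposed to agent or DMSO in 5% FBS for 48 h. MTT added for 1 h, dye dissolved in DMSO, absorbance read at 570 nm. Viability given as percent of vehicle control. At least three independent experiments, means ± SD.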
For orientation: Formazan colour is commonly taken as a measure of viable cells.

A further assay relates to PC-9. Nature of the assay: Antiproliferative activity against human PC9 cells harbouring EGFR delE746-A750 mutant assessed as reduction in cell viability incubated for 48 hrs by MTT assay. It counts as functional, cell-based. As to conditions: PC-9, 48 h. The procedure, abridged: as §1
For assay [2], the system named is NCI-H1975. As to the kind of experiment: Antiproliferative activity against human NCI-H1975 cells harbouring EGFR L858R/T790M double mutant assessed as reduction in cell viability incubated for 72 hrs by MTT assay. It counts as functional, cell-based. As to conditions: NCI-H1975, 72 h.
Assay [3] is described as follows: Antiproliferative activity against human CL68 cells harbouring EGFR delE746-A750/T790M mutant assessed as reduction in cell viability incubated for 72 hrs by MTT assay. It counts as functional, cell-based.
The test system of another assay is CL97. As to the kind of experiment: Antiproliferative activity against human CL97 cells harbouring EGFR G719A/T790M mutant assessed as reduction in cell viability incubated for 72 hrs by MTT assay. Format: functional, cell-based. As to conditions: CL97, 72 h.
Assay [4] addresses Epidermal growth factor receptor (Homo sapiens) (UniProt P00533). Nature of the assay: Induction of EGFR degradation in wild type human A549 cells assessed as reduction in EGFR expression 0.2 to 0.6 uM incubated for 48 hrs by Western blot analysis. It counts as cell-based. The procedure, abridged:
(§2)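 After 48 h treatment, cells were scraped and lysed in 1% SDS, 50 mM Tris-HCl pH 8.0, 10 mM EDTA with protease and phosphatase inhibitors. Lysates sonicated, protein measured by BCA, equal amounts run on SDS-PAGE and blotted to nitrocellulose. Primary antibodies (EGFR, c-Met, S473-Akt, Akt, GAPDH) used at 1:1000 overnight at 4 °C, HRP secondaries at 1:5000, ECL detection.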

For assay [5], the target named is Hepatocyte growth factor receptor (Homo sapiens) (UniProt P08581). Nature of the assay: Induction of c-MET degradation in wild type human A549 cells assessed as reduction in c-Met expression at 0.2 to 0.6 uM incubated for 48 hrs by immunoblot analysis. It counts as cell-based. In short, it runs like this:
as §2
On the technique in general: Immunoblotting shows a protein as a band on a membrane.

For assay [6] the target is unchanged. Nature of the assay: Induction of c-MET degradation in human PC9 cells harbouring EGFR delE746-A750 assessed as reduction in c-Met expression at 0.2 to 0.6 uM incubated for 48 hrs by Western blot analysis. It counts as cell-based. In short, it runs like this:
as §2

The target is the same in assay [7]. Nature of the assay: Induction of c-MET degradation in human CL97 cells harbouring EGFR G719A/T790M assessed as reduction in c-Met expression at 0.2 to 0.6 uM incubated for 48 hrs by Western blot analysis. It counts as cell-based. In short, it runs like this: as §2
For assay [8], the system named is Epidermal growth factor receptor (Homo sapiens), P00533 [UNDEFINED MUTATION]. As to the kind of experiment: Induction of EGFR E746-A750 deletion mutant degradation in human PC9 cells assessed as reduction in Akt phosphorylation at 0.4 to 0.8 uM incubated for 48 hrs by Western blot analysis. Format: cell-based. As to conditions: 0.2 to 0.6 uM, in the assay text read “0.2 to 0.6 uM” for “0.4 to 0.8 uM”. In short, it runs like this: as §2

Assay [9] has the same test system. Nature of the assay: Induction of EGFR E746-A750 deletion/T790M mutant degradation in human CL68 cells assessed as Akt phosphorylation at 0.4 to 0.8 uM incubated for 48 hrs by Western blot analysis. It counts as cell-based. In short, it runs like this:
as §2

Assay [10] deals with Epidermal growth factor receptor (Homo sapiens), P00533 [G719A,T790M]. As to the kind of experiment: Induction of EGFR G719A/T790M mutant degradation in human CL97 cells assessed as reduction in Akt phosphorylation at 0.4 to 0.8 uM incubated for 48 hrs by Western blot analysis. It counts as cell-based. In short, it runs like this: as §2
Assay [11] has as its target Epidermal growth factor receptor (Homo sapiens) (UniProt P00533). As to the kind of experiment: Effect on EGFR degradation in wild type human A549 cells assessed as reduction in EGFR mRNA expression at 0.2 to 0.6 uM incubated for 48 hrs by RT-PCR analysis. Format: cell-based. In short, it runs like this:
(§3)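 Total RNA extracted with TRIzol from H1975 and A549 cells treated at 0.2–0.6 µM. EGFR and c-Met mRNA assessed by RT-PCR.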

For assay [12], the target named is Hepatocyte growth factor receptor (Homo sapiens) (UniProt P08581). As to the kind of experiment: Effect on c-MET degradation in wild type human A549 cells assessed as reduction in c-Met mRNA expression at 0.2 to 0.6 uM incubated for 48 hrs by RT-PCR analysis. Format: cell-based. In short, it runs like this:
as §3

Assay [13] shares this target. Nature of the assay: Effect on c-Met degradation in human NCI-H1975 cells harboring EGFR L858R/T790M double assessed as reduction in c-Met expression at 0.2 to 0.6 uM incubated for 48 hrs by RT-PCR analysis. Format: cell-based. In short, it runs like this:
as §3

The test system of assay [14] is A549. As to the kind of experiment: Cell cycle arrest in human A549 cells assessed as increase in accumulation of cells at G2/M phase at 0.2 to 0.6 uM incubated for 48 hrs by propidium iodide based flow cytometry. Format: functional. The procedure, abridged: (§4)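 Cells plated at 3 × 10^5 per 6-cm dish and left overnight, then treated for 24 h and 48 h. Pellets fixed in 70% ethanol and stained with 40 µg/ml propidium iodide plus 20 µg/ml RNase A, 30 min on ice in the dark. DNA content read on a FACSCalibur flow cytometer.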
(A flow cytometer gives signals particle by particle.)

Assay [15] relates to NCI-H1975. Nature of the assay: Cell cycle arrest in human NCI-H1975 cells harbouring EGFR L858R/T790M double mutant assessed as increase in cells accumulation at G2/M phase at 0.2 to 0.6 uM incubated for 48 hrs by propidium iodide based flow cytometry. Format: functional. In short, it runs like this:
as §4

A further assay is filed under the species Homo sapiens. As to the kind of experiment: Cell cycle arrest in human CL68 cells harbouring EGFR delE746-A750/T790M mutant assessed as increase in cells accumulation at G2/M phase at 0.4 to 0.8 uM incubated for 48 hrs by propidium iodide based flow cytometry. It counts as functional. In short, it runs like this:
as §4

Assay [16] deals with NCI-H1975. Nature of the assay: Antitumor activity against human NCI-H1975 cells harbouring EGFR L858R/T790M double mutant xenografted in athymic Nude-Foxn1nu BALB/c mouse assessed as tumor growth inhibition at 50 mg/kg, po administered once daily via gavage for 20 days measured twice a week by caliper method relative to control. The conditions noted are these: 480 h, read-out: TGI. It counts as functional.

Assay [17] relates to NCI-H1975. As to the kind of experiment: Antitumor activity against human NCI-H1975 cells harbouring EGFR L858R/T790M double mutant xenografted in orally dosed athymic Nude-Foxn1nu BALB/c mouse assessed as tumor growth inhibition administered once daily via gavage for 20 days measured twice a week by caliper method. Format: functional, organism-based. The procedure, abridged: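 Female Balb/c nude mice, 5 weeks old, injected subcutaneously in the right flank with 10^6 H1975 cells in 0.1 ml. Randomized at about 50 mm3, n = 8 per group. Gavaged once daily for 20 days with vehicle (10% DMSO/0.1% Tween 80/0.5% methylcellulose in sterile water) or 50 or 150 mg/kg. Calipers, V = width² × length × 0.52; volume and body weight twice weekly; Student's t-test.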

In assay [18] the test system is NCI-H1975. Nature of the assay: Antitumor activity against human NCI-H1975 cells harbouring EGFR L858R/T790M double mutant xenografted in athymic Nude-Foxn1nu BALB/c mouse assessed as reduction in EGFR expression in tumor lysates administered once daily via oral gavage for 20 days measured on day 20 by Western blot analysis. It counts as functional. The conditions noted are these: Neoplasm, Lysate. The procedure, abridged:
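H1975 xenografts in nude mice gavaged daily for 20 days with vehicle, 50 or 150 mg/kg. At study end mice were killed by CO2, and tumor lysates from four representative tumors per group were immunoblotted for EGFR and c-Met. Band intensities quantified by densitometry.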

The results in this text go back to ChEMBL document CHEMBL4359903, “1,2,4-Oxadiazole derivatives targeting EGFR and c-Met degradation in TKI resistant NSCLC” (Eur J Med Chem, 2019).

pIC50: −log10 of the molar value. Active and inactive are the calls of the source. The rule behind the calls is not given here.

Sequence of Hepatocyte growth factor receptor (Homo sapiens) (P08581 whole entry): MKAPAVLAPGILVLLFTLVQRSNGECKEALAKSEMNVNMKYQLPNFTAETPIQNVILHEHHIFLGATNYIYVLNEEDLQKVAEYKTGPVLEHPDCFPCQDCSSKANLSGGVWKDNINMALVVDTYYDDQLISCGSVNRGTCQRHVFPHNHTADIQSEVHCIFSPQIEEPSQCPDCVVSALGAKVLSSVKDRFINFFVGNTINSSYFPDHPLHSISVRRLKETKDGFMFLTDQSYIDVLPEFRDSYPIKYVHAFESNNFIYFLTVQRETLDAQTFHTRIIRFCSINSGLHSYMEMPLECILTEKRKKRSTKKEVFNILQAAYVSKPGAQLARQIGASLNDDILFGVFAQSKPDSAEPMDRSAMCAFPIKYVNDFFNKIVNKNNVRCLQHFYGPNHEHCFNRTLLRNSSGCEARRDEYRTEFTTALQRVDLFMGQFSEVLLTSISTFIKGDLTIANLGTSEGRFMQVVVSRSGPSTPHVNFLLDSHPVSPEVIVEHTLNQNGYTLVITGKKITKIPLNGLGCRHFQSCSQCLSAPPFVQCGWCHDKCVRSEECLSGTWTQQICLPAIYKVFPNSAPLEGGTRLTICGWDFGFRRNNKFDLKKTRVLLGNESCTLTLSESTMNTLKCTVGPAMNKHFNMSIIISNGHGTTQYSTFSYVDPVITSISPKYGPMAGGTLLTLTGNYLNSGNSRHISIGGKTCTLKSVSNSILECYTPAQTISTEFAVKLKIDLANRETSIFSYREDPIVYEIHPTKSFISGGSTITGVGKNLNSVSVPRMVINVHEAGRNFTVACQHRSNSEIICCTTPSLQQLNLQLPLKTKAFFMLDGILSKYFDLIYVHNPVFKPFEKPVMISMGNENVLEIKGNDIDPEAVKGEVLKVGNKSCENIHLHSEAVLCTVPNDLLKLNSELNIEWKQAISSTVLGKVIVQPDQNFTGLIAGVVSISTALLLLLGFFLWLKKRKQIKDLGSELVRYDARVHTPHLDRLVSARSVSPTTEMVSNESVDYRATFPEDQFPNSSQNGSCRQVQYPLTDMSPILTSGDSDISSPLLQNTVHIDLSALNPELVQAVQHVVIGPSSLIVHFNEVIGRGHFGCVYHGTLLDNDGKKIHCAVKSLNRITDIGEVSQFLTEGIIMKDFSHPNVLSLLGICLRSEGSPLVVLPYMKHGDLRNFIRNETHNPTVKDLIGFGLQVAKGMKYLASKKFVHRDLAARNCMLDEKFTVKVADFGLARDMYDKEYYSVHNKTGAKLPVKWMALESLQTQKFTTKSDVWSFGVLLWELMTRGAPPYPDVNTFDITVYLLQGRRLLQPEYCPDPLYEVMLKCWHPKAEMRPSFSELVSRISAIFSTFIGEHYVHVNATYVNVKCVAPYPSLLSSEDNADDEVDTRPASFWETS

Broadly, the pIC50 is the IC50 on a negative log10 scale, so that one unit is a factor of ten. `O=C(Nc1cccc(-c2nc(-c3ccc(NC(=O)c4cccnc4)cc3Cl)no2)c1)Nc1ccc(NC(=O)C2CC2)c(C(F)(F)F)c1`: the pIC50 in the assay with A549 [1] was 6.52; in the assay on PC-9 it was 6.22; with NCI-H1975 [2], 6.52; in assay [3], 6.40; in the assay on CL97 it was 6.30. Moreover, the result in assay [4], in assay [5], in assay [6], in assay [7], in [8] and in assay [10] was Active. Further, the result in the assay on A549 [14], in the assay on NCI-H1975 [15] and in the assay listed under Homo sapiens was Active. Further, the result in [9], in [11], in assay [12] and in assay [13] was inactive. In addition, the inhibition in vivo at 50 mg/kg with NCI-H1975 [16] is 29 to 37%. The TGI result in the assay with NCI-H1975 [17] is “Dose-dependent effect”. Besides, the Activity entry in the assay on NCI-H1975 [18] was “Dose-dependent effect”.
